The test relates to Rattus norvegicus. Put plainly: Antialzheimer activity in Sprague-Dawley rat assessed as amyloid beta 37 level in brain at 10 mg/kg, po at 7 hrs by ELISA relative to control. In kind it is functional. An outline of the steps: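 Male Sprague-Dawley rats (180-220 g), fasted overnight, were given 10 mg/kg by gastric intubation as a 5 mg/mL suspension in 0.5% methocellulose. At 2, 4, 7 and 25 h, 50 μL CSF was taken from the cisterna magna under isoflurane, then brain was collected. Aβ37/38/40/42 were measured by MesoScale Discovery sandwich immunoassays. Results are mean % change versus T = 0 h, n = 5.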
On the technique in general: An ELISA detects its analyte on a solid surface through an enzyme-linked reagent.

In the case of `COc1nc(Nc2cccc3c2nc(-c2ccc(F)cc2)n3C)ccc1-n1cnc(C)c1`, the Activity turned out to be 620%.

The values are drawn from ChEMBL document CHEMBL2176900, “Design and synthesis of a novel series of bicyclic heterocycles as potent γ-secretase modulators” (J Med Chem, 2012).
